Measurements published in ChEMBL document CHEMBL5107935, “Modulating β-arrestin 2 recruitment at the δ- and μ-opioid receptors using peptidomimetic ligands” (RSC Med Chem, 2021).
pEC50, pIC50, pKi: −log10 of the molar value.

Legend:
[1] = molecular target: T1, Delta-type opioid receptor (Homo sapiens, UniProt P41143); experiment: Displacement of [3H]DPDPE from human delta opioid receptor expressed in CHO cell membrane measured after 90 mins by liquid scintillation counting method; format: cell membranes
Summary of the method: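 Membranes (7 μg protein) were added and incubated 90 min at room temperature in 50 mM Tris HCl, 10 mM MgCl2, 1 mM EDTA, pH 7.4. Samples were filtered on GF-B, washed 4× with ice-cold 50 mM Tris HCl, and counted by scintillation. Points were run in duplicate.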

Mu-type opioid receptor [2] = molecular target: Mu-type opioid receptor (Mus musculus, UniProt P42866); experiment: Agonist activity at FLAG-tagged mouse mu opioid receptor expressed in human HEK293 cells assessed as inhibition of forskolin stimulated cAMP production preincubated for 20 mins followed by forskolin stimulation and measured after 15 mins by GloSensor assay; format: functional, cell-based
[3] = molecular target: T1, Delta-type opioid receptor; experiment: Agonist activity at human delta opioid receptor expressed in CHO cells co-expressing beta-arrestin2 assessed as beta-arrestin2 recruitment by measuring maximum efficacy measured after 90 mins by PathHunter assay; format: functional, cell-based; conditions: filed as agonist
Summary of the method: (§1)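 PathHunter CHO cells expressing human δOR and β-arrestin 2 were plated at 2,500 cells/well one day before use. Drug was applied for 90 min at 37 °C/5% CO2, followed by PathHunter assay buffer for 60 min at room temperature. Luminescence was read. Points were run in duplicate, and pEC50 was obtained by nonlinear regression; values are means ± SEM.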

Mu-type opioid receptor [4] = molecular target: T2, Mu-type opioid receptor (Homo sapiens, UniProt P35372); experiment: Agonist activity at human mu opioid receptor expressed in CHO cells co-expressing beta-arrestin2 assessed as beta-arrestin2 recruitment measured after 90 mins by PathHunter assay; format: functional, cell-based
[5] = molecular target: T1, Delta-type opioid receptor; experiment: Agonist activity at human delta opioid receptor expressed in CHO cells co-expressing beta-arrestin2 assessed as beta-arrestin2 recruitment measured after 90 mins by PathHunter assay; format: functional, cell-based; summary of the method: as §1
[6] = molecular target: Delta-type opioid receptor (Mus musculus, UniProt P32300); experiment: Agonist activity at FLAG-tagged mouse delta opioid receptor expressed in human HEK293 cells assessed as inhibition of forskolin stimulated cAMP production preincubated for 20 mins followed by forskolin stimulation and measured after 15 mins by GloSensor assay; format: functional, cell-based
Summary of the method: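 HEK293 cells transiently transfected 1:3 with FLAG-mouse δOR or HA-mouse μOR plus pGloSensor22F-cAMP; used two days later at 20,000 cells/well. GloSensor reagent (2% final) applied 90 min at room temperature, then drug 20 min, then forskolin (30 μM final) 15 min, all at room temperature. Luminescence read; triplicates; pIC50 from nonlinear regression.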

Mu-type opioid receptor [7] = molecular target: T2, Mu-type opioid receptor; experiment: Displacement of [3H]DAMGO from human mu opioid receptor expressed in CHO cell membrane incubated for 90 mins by liquid scintillation counting method; format: cell membranes
Homo sapiens = organism: Homo sapiens; experiment: Selectivity ratio, ratio of Ki for displacement of [3H]DAMGO from human mu opioid receptor expressed in CHO cell membrane to Ki for displacement of [3H]DPDPE from human delta opioid receptor expressed in CHO cell membrane; format: cell membranes

Sequence of Mu-type opioid receptor (Mus musculus, UniProt P42866) (P42866 whole entry): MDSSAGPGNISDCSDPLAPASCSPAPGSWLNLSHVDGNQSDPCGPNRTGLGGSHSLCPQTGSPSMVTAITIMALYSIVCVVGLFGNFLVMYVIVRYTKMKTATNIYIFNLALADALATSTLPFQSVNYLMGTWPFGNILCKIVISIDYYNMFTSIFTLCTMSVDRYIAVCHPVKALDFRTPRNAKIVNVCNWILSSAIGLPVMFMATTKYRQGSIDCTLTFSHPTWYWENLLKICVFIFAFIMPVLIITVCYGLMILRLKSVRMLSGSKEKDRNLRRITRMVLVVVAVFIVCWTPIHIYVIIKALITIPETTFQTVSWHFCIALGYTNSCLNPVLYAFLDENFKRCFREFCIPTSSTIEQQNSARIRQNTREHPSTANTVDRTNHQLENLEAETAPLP
T1 sequence (P41143 whole entry): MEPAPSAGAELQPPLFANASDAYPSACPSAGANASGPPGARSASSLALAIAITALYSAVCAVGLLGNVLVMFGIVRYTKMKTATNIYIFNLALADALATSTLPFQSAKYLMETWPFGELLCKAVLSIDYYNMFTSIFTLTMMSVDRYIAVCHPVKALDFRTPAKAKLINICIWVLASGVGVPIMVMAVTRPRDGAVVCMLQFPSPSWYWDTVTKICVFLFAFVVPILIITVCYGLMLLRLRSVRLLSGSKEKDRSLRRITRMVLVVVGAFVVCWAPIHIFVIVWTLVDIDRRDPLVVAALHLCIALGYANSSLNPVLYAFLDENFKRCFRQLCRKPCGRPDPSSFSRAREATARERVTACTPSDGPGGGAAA
T2 sequence (P35372 whole entry): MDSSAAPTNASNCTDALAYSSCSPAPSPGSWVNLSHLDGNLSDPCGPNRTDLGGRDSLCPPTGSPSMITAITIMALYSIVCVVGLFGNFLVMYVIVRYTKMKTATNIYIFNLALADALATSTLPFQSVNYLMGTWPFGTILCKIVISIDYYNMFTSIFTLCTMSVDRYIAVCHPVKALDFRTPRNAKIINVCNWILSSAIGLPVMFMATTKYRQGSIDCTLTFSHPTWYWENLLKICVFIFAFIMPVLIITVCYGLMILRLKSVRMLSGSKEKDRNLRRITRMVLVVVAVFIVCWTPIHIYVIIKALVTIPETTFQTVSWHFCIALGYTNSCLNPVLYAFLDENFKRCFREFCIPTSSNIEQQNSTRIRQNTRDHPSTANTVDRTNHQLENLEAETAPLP
Sequence of Delta-type opioid receptor (Mus musculus, UniProt P32300) (P32300 whole entry): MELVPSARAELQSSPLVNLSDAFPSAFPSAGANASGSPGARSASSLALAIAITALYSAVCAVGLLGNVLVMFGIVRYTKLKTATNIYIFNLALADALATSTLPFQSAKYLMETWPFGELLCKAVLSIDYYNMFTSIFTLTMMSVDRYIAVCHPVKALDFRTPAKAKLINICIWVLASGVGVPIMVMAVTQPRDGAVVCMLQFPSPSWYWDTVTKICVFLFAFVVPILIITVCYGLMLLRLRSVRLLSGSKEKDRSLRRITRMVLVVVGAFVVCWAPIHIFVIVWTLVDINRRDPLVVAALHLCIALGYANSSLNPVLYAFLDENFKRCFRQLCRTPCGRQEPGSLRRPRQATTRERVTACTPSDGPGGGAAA

CCNC(=O)[C@H](CC(C)C)NC(=O)[C@H](Cc1ccccc1)NC(=O)CNC(=O)C/C=C(\F)[C@@H](N)Cc1ccc(O)cc1
pKi [1]: 7.26 | pIC50 (Mu-type opioid receptor [2]): 6.75 | Emax [3]: 70% | pEC50 (Mu-type opioid receptor [4]): 5.64 | pEC50 [5]: 6.16 | pIC50 [6]: 7.18 | pKi (Mu-type opioid receptor [7]): 7.70 | Ratio Ki (Homo sapiens): 0.4

CC(C)C[C@H](NC(=O)[C@H](Cc1ccccc1)NC(=O)CNC(=O)C/C=C(\F)[C@@H](N)Cc1ccc(O)cc1)C(=O)O
pIC50 (Mu-type opioid receptor [2]): 6.44 | Emax [3]: 102% | pIC50 [6]: 7.47

CNC(=O)[C@H](CC(C)C)NC(=O)[C@H](Cc1ccccc1)NC(=O)CNC(=O)C/C=C(\F)[C@@H](N)Cc1ccc(O)cc1
pKi [1]: 7.25 | pIC50 (Mu-type opioid receptor [2]): 7.37 | Emax [3]: 90% | pEC50 (Mu-type opioid receptor [4]): 5.14 | pEC50 [5]: 6.18 | pIC50 [6]: 7.30 | pKi (Mu-type opioid receptor [7]): 8.00 | Ratio Ki (Homo sapiens): 0.2

CC(C)C[C@H](NC(=O)[C@H](Cc1ccccc1)NC(=O)CNC(=O)C/C=C(\F)[C@@H](N)Cc1ccc(O)cc1)C(=O)N(C)C
pKi [1]: 6.59 | pIC50 (Mu-type opioid receptor [2]): 6.00 | Emax [3]: 63% | pEC50 (Mu-type opioid receptor [4]): 4.75 | pEC50 [5]: 5.42 | pIC50 [6]: 6.37 | pKi (Mu-type opioid receptor [7]): 7.07 | Ratio Ki (Homo sapiens): 0.3

CC(C)C[C@H](NC(=O)[C@H](Cc1ccccc1)NC(=O)CNC(=O)C/C=C(\F)[C@@H](N)Cc1ccc(O)cc1)C(=O)NC1CC1
pKi [1]: 6.99 | pIC50 (Mu-type opioid receptor [2]): 6.90 | Emax [3]: 69% | pEC50 (Mu-type opioid receptor [4]): 5.37 | pEC50 [5]: 6.16 | pIC50 [6]: 6.82 | pKi (Mu-type opioid receptor [7]): 7.58 | Ratio Ki (Homo sapiens): 0.3

CC(C)C[C@H](NC(=O)[C@H](Cc1ccccc1)NC(=O)CNC(=O)C/C=C(\F)[C@@H](N)Cc1ccc(O)cc1)C(N)=O
pKi [1]: 7.03 | pIC50 (Mu-type opioid receptor [2]): 6.73 | Emax [3]: 84% | pEC50 (Mu-type opioid receptor [4]): 5.58 | pEC50 [5]: 6.02 | pIC50 [6]: 7.33 | pKi (Mu-type opioid receptor [7]): 8.15 | Ratio Ki (Homo sapiens): 0.1
